# Published values collected from several papers.
# SLC6A3: Sodium-dependent dopamine transporter (SLC6A3, Homo sapiens, UniProt Q01959)
# CA12: Carbonic anhydrase 12 (CA12, Homo sapiens, UniProt O43570)
# DRD3: D(3) dopamine receptor (DRD3, Homo sapiens, UniProt P35462)
SMILES,target,read-out,mode,method,measurement,result
CCOC(=O)[C@@]12C[C@@H]1[C@@H](n1ccc3c(NCCCCc4ccccc4)nc(C#Cc4ccccc4)nc31)[C@H](O)[C@@H]2O,SLC6A3,ligand displacement,,radioligand,Ki,8 µM
O=C(OCc1cn(-c2ccc(Cl)cc2)nn1)c1ccc(=O)oc1,CA12,enzyme activity,inhibitor,stopped-flow,Ki,61.3 µM
N#CC[C@@]12C[C@@H]1[C@@H](n1cnc3c(NCc4cccc(Cl)c4)nc(C#Cc4ccc(Cl)s4)nc31)[C@H](O)[C@@H]2O,SLC6A3,ligand displacement,,radioligand,Ki,1.2 µM
C#CCNC(=O)c1ccc(=O)oc1,CA12,enzyme activity,inhibitor,stopped-flow,Ki,68.1 µM
CCOC(=O)[C@@]12C[C@@H]1[C@@H](n1cnc3c(NCc4cccc(Cl)c4)nc(C#Cc4ccc(Cl)s4)nc31)[C@H](O)[C@@H]2O,SLC6A3,ligand displacement,,radioligand,Ki,0.94 µM
Cc1ccc(-n2cc(CNC(=O)c3ccc(=O)oc3)nn2)cc1,CA12,enzyme activity,inhibitor,stopped-flow,Ki,57.8 µM
Cc1[nH]cc(S(=O)(=O)Nc2ccc(C(F)(F)F)c(Cl)c2)c1C(=O)N(C)C,DRD3,G protein activation,antagonist,BRET,IC50,6.3 µM
CCOC(=O)[C@@]12C[C@@H]1[C@@H](n1cnc3c(NCCCCCc4ccccc4)nc(I)nc31)[C@H](O)[C@@H]2O,SLC6A3,ligand displacement,,radioligand,Ki,1.6 µM
CC(C)(Sc1ccc(CCN(CCCCC2CCCCC2)C(=O)NC2CCCCC2)cc1)C(=O)O,"Triggering receptor expressed on myeloid cells 2 (Homo sapiens, UniProt Q9NZC2)",binding,,SPR,Kd,86.2 µM
C#CCOC(=O)c1ccc(=O)oc1,CA12,enzyme activity,inhibitor,stopped-flow,Ki,76.3 µM
Cc1[nH]c(C)c(S(=O)(=O)Nc2ccc(C(=O)C(F)(F)F)c(Cl)c2)c1C(=O)N1CCC(F)(F)C1,DRD3,G protein activation,antagonist,BRET,IC50,14.3 µM
N#CSCc1cc(=O)oc2cc(O)ccc12,CA12,enzyme activity,inhibitor,stopped-flow,Ki,0.0236 µM
OCc1ccccc1O[C@@H]1O[C@H](CO)[C@@H](O)[C@H](O)[C@H]1O,"Taste receptor type 2 member 16 (TAS2R16, Homo sapiens, UniProt Q9NYV7)",inositol phosphate,agonist,TR-FRET,EC50,13 mM
Cc1ccc(-n2cc(COC(=O)c3ccc(=O)oc3)nn2)cc1,CA12,enzyme activity,inhibitor,stopped-flow,Ki,62.6 µM
CCN(C)C(=O)c1c(C)[nH]c(C)c1S(=O)(=O)Nc1ccc(C(F)(F)F)c(Cl)c1,DRD3,G protein activation,antagonist,BRET,IC50,13 µM
OC[C@@]12C[C@@H]1[C@@H](n1cnc3c(NCCCCCCc4ccccc4)nc(I)nc31)[C@H](O)[C@@H]2O,SLC6A3,ligand displacement,,radioligand,Ki,0.89 µM
Cc1[nH]c(C)c(S(=O)(=O)Nc2ccc(C(F)(F)F)c(Cl)c2)c1C(=O)N1CC[C@@H](F)C1,DRD3,β-arrestin recruitment,antagonist,,IC50,5.1 µM
O=C(Oc1ccc(Cl)cc1)c1ccc(=O)oc1,CA12,enzyme activity,inhibitor,stopped-flow,Ki,76.3 µM
CCOC(=O)[C@@]12C[C@@H]1[C@@H](n1cnc3c(NCCO)nc(C#Cc4ccc(Cl)s4)nc31)[C@H](O)[C@@H]2O,SLC6A3,ligand displacement,,radioligand,EC50,0.00097 mM
Cc1[nH]c(C)c(S(=O)(=O)Nc2ccc(C3CC3)c(Cl)c2)c1C(=O)N1CCC(F)(F)C1,DRD3,β-arrestin recruitment,antagonist,,IC50,13 µM
OC[C@@]12C[C@@H]1[C@@H](n1cnc3c(N[C@@H](C4CCC4)C4CC4)nc(C#Cc4ccc(Cl)s4)nc31)[C@H](O)[C@@H]2O,SLC6A3,ligand displacement,,radioligand,Ki,0.89 µM
Cc1[nH]c(C)c(S(=O)(=O)Nc2ccc([N+](=O)[O-])c(Cl)c2)c1C(=O)N1CCC(F)(F)C1,DRD3,β-arrestin recruitment,antagonist,,IC50,40 µM
O=C(OCc1cn(-c2ccc([N+](=O)[O-])cc2)nn1)c1ccc(=O)oc1,CA12,enzyme activity,inhibitor,stopped-flow,Ki,62.8 µM
Cc1[nH]c(C)c(S(=O)(=O)Nc2ccc(C(F)(F)F)c(Cl)c2)c1C(=O)N1CCN(C(=O)OC(C)(C)C)CC1,DRD3,G protein activation,antagonist,BRET,IC50,29 µM
O=C(NCc1cn(-c2ccc(Cl)cc2)nn1)c1ccc(=O)oc1,CA12,enzyme activity,inhibitor,stopped-flow,Ki,61.2 µM
COc1cc(C(F)(F)F)c(Cl)cc1NS(=O)(=O)c1c(C)[nH]c(C)c1C(=O)N1CCC(F)(F)C1,DRD3,β-arrestin recruitment,antagonist,,IC50,7.2 µM
CNC(=O)[C@@]12C[C@@H]1[C@@H](n1cnc3c(NCc4cccc(Cl)c4)nc(C#Cc4ccc(Cl)s4)nc31)[C@H](O)[C@@H]2O,SLC6A3,ligand displacement,,radioligand,Ki,1.6 µM
